Fh CTSL1 inh – blocks F. hepatica cathepsin L1 in PFM18AAP counter-screen. recombinant F. hepatica cathepsin L1, Z-Leu-Arg-MCA fluorescence. inhibition, % at 5.96 µM. 0.49% of 300,000 active;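 active = inhibition above the mean of all tested compounds plus 3 SD, set per screening campaign, cut at about 17% in these data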;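 note: 0% = plate median of test compound wells and 100% = 1 µM Z-Phe-Ala-diazomethylketone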
PAD4 inh – PAD4 (human) enzyme inhibition | 0.41% of 330,000 active | inhibition, % at 6.36 µM | AID 485272 | recombinant PAD4, RCA probe fluorescence polarization | Q9UM07;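 active = percent inhibition above a cutoff equal to the mean of all tested compounds plus 3 SD, cut at about 15% in these data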;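 note: 0% = PAD4 with RCA probe and DMSO and 100% = probe without PAD4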
Target sequence (Q9UM07 whole entry, looked up): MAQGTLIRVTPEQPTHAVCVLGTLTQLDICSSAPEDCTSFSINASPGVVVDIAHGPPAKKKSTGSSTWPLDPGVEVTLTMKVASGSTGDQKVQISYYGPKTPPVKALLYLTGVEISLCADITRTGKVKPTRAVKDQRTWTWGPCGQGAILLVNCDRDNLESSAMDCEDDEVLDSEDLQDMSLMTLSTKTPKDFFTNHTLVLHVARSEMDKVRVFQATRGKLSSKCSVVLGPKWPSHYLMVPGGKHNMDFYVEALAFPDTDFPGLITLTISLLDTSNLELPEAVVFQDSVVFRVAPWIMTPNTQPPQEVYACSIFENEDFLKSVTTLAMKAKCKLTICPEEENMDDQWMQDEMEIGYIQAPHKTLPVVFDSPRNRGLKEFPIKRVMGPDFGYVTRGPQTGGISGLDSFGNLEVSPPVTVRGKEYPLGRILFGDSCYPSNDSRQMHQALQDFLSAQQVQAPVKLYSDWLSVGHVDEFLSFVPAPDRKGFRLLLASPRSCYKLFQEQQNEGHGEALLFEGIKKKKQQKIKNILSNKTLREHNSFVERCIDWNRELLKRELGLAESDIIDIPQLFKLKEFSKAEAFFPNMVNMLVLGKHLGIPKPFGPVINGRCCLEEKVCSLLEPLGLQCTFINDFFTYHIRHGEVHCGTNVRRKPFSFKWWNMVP
Apaf1 inhib – inhibitors of human Apaf-1 apoptosome. O14727. reconstituted apoptosome caspase-3 activity, DEVD-Rh110 fluorescence. inhibition, % at 20 µM. 0.71% of 330,000 active. AID 489030; active = inhibition of at least 40% at 20 µM;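 note: plate controls were DMSO wells for no effect and DEVD-CHO caspase inhibitor wells for full effect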
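System: reconstituted apoptosome with Apaf-1, cytochrome c, caspase-9, procaspase-3, dATP; Signal: Rh110 fluorescence intensity; Schedule: 30 min compound preincubation, 50 min activation, room temperature; Reagent: cytochrome c trigger plus (Z-DEVD)2-Rh110 caspase-3 substrate.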
TDP2 absorb – TDP2 (human) inhibition, absorbance primary screen; recombinant TDP2, T5PNP hydrolysis, p-nitrophenol absorbance 415 nm; inhibition, % at 12.8 µM; 0.34% of 370,000 active;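 active = inhibition above the mean of all tested compounds plus 3 SD, set per campaign, cut at about 25% in these data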;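 note: 0% = DMSO with enzyme and 100% = buffer with substrate but no TDP2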
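Evaluation: % inhibition relative to enzyme-containing and enzyme-free wells. Material: recombinant human TDP2. Benchmarks: enzyme-free and DMSO wells. Timing: enzyme reaction with compound for 2 h at 37 °C. Compound dosing: 12.8 µM only. Measured by: p-Nitrophenol epi absorbance. Reagent: T5PNP substrate at 5 mM, a TopII-DNA adduct mimic. Replication: single well per compound.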
GSTO1 counter – counter-screen for RBBP9 inhibitors: inhibitors of human GSTO1; recombinant GSTO1, activity-based probe fluorescence polarization; inhibition, % at 5.96 µM; 1.1% of 300,000 active; AID 1974;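 active = inhibition above the campaign mean inhibition plus 3 SD, cut at about 35% in these data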;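 note: 0% = GSTO1-1 with DMSO and 100% = wells lacking GSTO1-1 enzyme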
* = called active by the depositor. Hits are enriched below; roughly 1.8% of the tested compounds scored in any of these assays.

How did CC1=NN(c2ccc(C(=O)O)cc2)C(=O)/C1=C/c1ccc(-c2ccccc2F)o1 do in these assays?
Fh CTSL1 inh: 0; PAD4 inh: -4; Apaf1 inhib: 58*; GSTO1 counter: 0

What do the screens show for `COCCOC(=O)c1c(C)n(C)c2ccc(OC(=O)N3CCOCC3)cc12`?
Fh CTSL1 inh: -2; PAD4 inh: 0; Apaf1 inhib: -2; TDP2 absorb: -3; GSTO1 counter: 0

How did CNC[C@H](Cc1cccc2ccccc12)NC[C@H](CCSC)NCC1CCC(C(C)(C)C)CC1 (stereo not given in full) do in these assays?
PAD4 inh: 0; Apaf1 inhib: 65*

How did Cc1ccc(S(=O)(=O)N(CC(=O)NC2CCC(C)CC2)c2cc(C)cc(C)c2)cc1 (stereo not given) do in these assays?
TDP2 absorb: 9

How did CCc1ccc2c(c1)C(C)=CC(C)(C)N2 do in these assays?
Fh CTSL1 inh: 1; PAD4 inh: -4; Apaf1 inhib: 1; TDP2 absorb: 0; GSTO1 counter: -1

Results for COc1cccc(C2Nc3c(F)cc(Br)cc3C3C=CCC32)c1OC (stereo not given) ?
Fh CTSL1 inh: -5; PAD4 inh: -2; Apaf1 inhib: 6; TDP2 absorb: 9; GSTO1 counter: 3

What do the screens show for `CCCCCCCCN1C(=O)[C@@H](CC(=O)N2CCCC2)C[C@@]2(C(=O)OC)C1=C[C@H](C(C)(C)C)O[C@@H]2C`?
TDP2 absorb: -6

What do the screens show for `CSCC[C@H](Nc1ncnc2sc(C)c(C)c12)C(=O)O`?
Fh CTSL1 inh: 19*; PAD4 inh: -8; Apaf1 inhib: -12; TDP2 absorb: -5; GSTO1 counter: 2

Results for Cc1noc(N)c1C1(O)C(=O)Nc2c(Cl)cc(Cl)cc21 (stereo not given) ?
Fh CTSL1 inh: 1; PAD4 inh: 1; Apaf1 inhib: 16; TDP2 absorb: 23; GSTO1 counter: -2

Results for COC/C=C/C1=CC2=CC(=O)C(C)(OC(=O)c3cnc4ccccc4n3)C(=O)C2=CO1 (stereo not given) ?
Fh CTSL1 inh: 10; PAD4 inh: 50*; Apaf1 inhib: 17; GSTO1 counter: 56*

Results for CCc1ccc(N2C(=O)C(Cl)=C(N3CCOCC3)C2=O)cc1 ?
Fh CTSL1 inh: 32*; PAD4 inh: 1; Apaf1 inhib: 18; TDP2 absorb: 0; GSTO1 counter: 9

How did CSc1ccccc1C(=O)N(C)Cc1ccccc1 do in these assays?
Fh CTSL1 inh: -2; PAD4 inh: 6; Apaf1 inhib: -2; TDP2 absorb: 9; GSTO1 counter: 12

Results for NS(=O)(=O)c1ccc(N=Nc2c[nH]c(=O)c(O)c2)cc1 ?
Fh CTSL1 inh: -1; PAD4 inh: 3; Apaf1 inhib: 74*; TDP2 absorb: 23; GSTO1 counter: 64*

What do the screens show for `CCN(CC(=O)Nc1ccccc1OC)C(=O)CSCC(=O)Nc1cccc(C)c1`?
TDP2 absorb: 2

Results for CCc1nnc(NC(=O)CSc2nc3c(c(=O)n2CC)SC(C)C3)s1 (stereo not given) ?
Fh CTSL1 inh: 1; PAD4 inh: -3; Apaf1 inhib: -4; TDP2 absorb: 12; GSTO1 counter: 35*

What do the screens show for `C[C@H]1COc2cc(Br)ccc2S(=O)(=O)N1Cc1cn(Cc2ccc(Br)cc2)nn1`?
TDP2 absorb: 1

Results for Brc1cccc(-c2cnco2)c1 ?
Fh CTSL1 inh: 18*; PAD4 inh: 2; Apaf1 inhib: 3; TDP2 absorb: -1; GSTO1 counter: 4

Results for Cc1ccc(S(=O)(=O)n2ccc(-c3c(-c4ccc(F)cc4)noc3C)n2)cc1 ?
TDP2 absorb: 2

How did CCc1ccc(OCCNc2cc(N3CCNC(C)C3)ccc2[N+](=O)[O-])cc1 (stereo not given) do in these assays?
PAD4 inh: -1; Apaf1 inhib: 75*; TDP2 absorb: -1

Results for C=CCNC(=O)Nc1ccc2c(c1)[C@@]1(CC(=O)N(CC(C)C)C1c1ccccc1)C(=O)N2C (stereo not given in full) ?
TDP2 absorb: 4

What do the screens show for `Cc1ccc(N2CC(=O)Nc3c(sc4nc(C)cc(C)c34)C2=O)cc1`?
Fh CTSL1 inh: 29*; PAD4 inh: 0; Apaf1 inhib: -1; TDP2 absorb: 6; GSTO1 counter: 2

What do the screens show for `CCOc1ccc2nc(N/C(N)=N/C(=S)Nc3cccc(OC)c3)nc(C)c2c1`?
Fh CTSL1 inh: 23*; PAD4 inh: -1; Apaf1 inhib: -4; TDP2 absorb: -8; GSTO1 counter: -9

Results for COCC(=O)OC1CCn2c1nc1c2C(=O)C(C)=C(NC(C)=O)C1=O (stereo not given) ?
TDP2 absorb: 89*
